Reference: ChEMBL document CHEMBL4513216, “Probing the Open Global Health Chemical Diversity Library for Multistage-Active Starting Points for Next-Generation Antimalarials” (ACS Infect Dis, 2020)

Assay: Toxicity liver stage against HepG2, at 10uM
Type: cell-based
Parameters: test concentration 10 uM, cell line HepG2-A16-CD81EGFP
Settings: human, HepG2-A16-CD81EGFP cells; read-out: INHIBITION
Summary of the method: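 Uninfected HepG2-A16-CD81EGFP cells, 3 × 10^3 per well, 1536-well, plated on prespotted compound at 10 μM final, parasite-free screening media added to match infected plates; puromycin 10 μM positive, DMSO 0.5% negative; run in parallel with 48 h PbLuc assay at 37 °C, 5% CO2; viability by CellTiter-Glo luminescence, normalized to controls.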

SMILES | cytotoxicity at 10 µM [%]
COc1cc2c(cc1OC)S(=O)(=O)N(Cc1ccccc1C)C2=O | 10.3
COc1cc(N(C)Cc2cc(C(C)(C)C)n[nH]2)ncn1 | -11.1
CN1CCCC(NC(=O)c2ccc(C(=O)c3cc[nH]c3)cc2)C1 (stereo not given) | 11.9
Cc1noc(C)c1CC(=O)N1CCCC(c2noc(C(C)C)n2)C1 (stereo not given) | 1.48
CC(c1nc(C2CC2)no1)N1CCC(NS(=O)(=O)c2cccs2)CC1 (stereo not given) | 6.4
Cc1ccc(CN2CCN(C(=O)C3CCC3)[C@@H]3CS(=O)(=O)C[C@@H]32)cc1C | 2.09
COCCN1CCO[C@H]2CN(C(=O)c3cccs3)C[C@H]21 | 2.1
CNc1nc(C2CCCN2C(C)=O)nc2c1CN(CCO)CC2 (stereo not given) | 2.69
OCCCN(CCn1cncn1)c1ccccc1 | -4.04
CCCNC(=O)Nc1ccc2c(c1)N(S(=O)(=O)CC)CC2 | 1.97
CC(C)C(=O)N1CC[C@H]2N(C)CC[C@@]2(C(=O)N2CCOCC2)CC1 | -0.449
COc1cccc(CNC(C)c2ccc(-n3ccnc3)cc2)c1O (stereo not given) | -47.4
CC(C)n1[nH]c(=O)c2c1NC(=O)CC2c1ccc(S(C)(=O)=O)cc1 (stereo not given) | -2.28
O=c1cc2c(nn1CN1CCN(c3ccccc3)CC1)CCC2 | 7.13
COCCN(Cc1cccnc1)S(=O)(=O)c1ccc(F)cc1C | -5.06
CC(CNC(=O)Nc1ccc(C#N)cc1)N1CCc2ccccc21 (stereo not given) | -5.71
Cc1cc(N[C@@H](CO)c2ccccc2)n2nc(C)c(C)c2n1 | -0.054
CCn1ccnc1CN(C)C(C(=O)O)c1ccc(C(C)(C)C#N)cc1 (stereo not given) | -9.1
Cc1ccc(-c2cc(N)c(=O)n(CC(=O)NCC3CCCCC3)n2)s1 | 2.44
CCc1nc(C2CCCN2C(=O)CCNS(C)(=O)=O)no1 (stereo not given) | -1.77
CCN1CCCC(O)(c2nc(C)c(CCOc3ccc(F)cc3)s2)CC1 (stereo not given) | -22.4
O=C(c1cccnc1SCc1ccccc1)N1CCOCC1 | 4.74
N[C@H]1CN(C(=O)c2ccc(Cl)cc2O)C[C@@H]1C1CC1 | -44.7

SMILES | cytotoxicity at 10 µM [%]
CC(C)C(C(=O)N1CCN(c2nccs2)CC1)n1cncn1 (stereo not given) | -4.35
CCNC(=O)NCc1ccccc1NS(=O)(=O)c1ccccc1 | 8.27
O=C(C1CC1)N1CCC2(COCc3cnc(N4CCOCC4)nc32)C1 (stereo not given) | 5.31
NC(=O)c1c(NC(=O)C2CCCO2)sc2c1CCc1ccccc1-2 (stereo not given) | 0.794
Cn1cnnc1C1CCCN(C(=O)c2cnc3ccccc3n2)C1 (stereo not given) | 0.577
O=C(NCCc1ccccc1)NCCN1CCC(c2cccs2)CC1 | -4.16
O=C1CCCN1CCc1noc(-c2ccc3[nH]cnc3c2)n1 | 8.74
O=C(Nc1cc(C(F)(F)F)c[nH]c1=O)N1CCSCC1 | -5.1
CCC(=O)N1CCCC1c1n[nH]cc1-c1ccccc1F (stereo not given) | -3.02
O=C(Cc1cccnc1)N1CCC2(CCN(CC3CCCCC3)C2)CC1 | -1.28
OC(COCc1ccco1)CSc1nnc2ccccn12 (stereo not given) | 3.55
CCCS(=O)(=O)N1CCN(CCOC)c2nc(C)ccc2C1 | 8.07
O=C(CCN1CCc2c(ncn2C2CC2)C1)NC1CCCC1 | -10.1
CN(Cc1cccnc1)C1CC2(CCN(c3ncc(F)cn3)CC2)C1 | 18
Cn1nnc(NCc2ccccc2OCc2ccc(Cl)cc2)n1 | 2.71
CCN(CC1CCCO1)C(=O)CSCC(=O)Nc1ccc(C)cc1 (stereo not given) | -1.69
CC1CCN(c2ccc(=O)n(CC(=O)NCCc3ccccc3)n2)CC1 | 0.277
O=S(=O)(C1CC1)N1CCc2ncnc(-c3ccncc3)c2CC1 | -3.27
CN1CCCC(Cc2cc(N(C)C)ncn2)C1 (stereo not given) | 11.1
Cc1ccc(C(N)c2cccc(S(C)(=O)=O)c2)c(C)c1 (stereo not given) | -6.44
CN(C(=O)C1CCC1)C1CCN(c2ccccc2Cl)C1=O (stereo not given) | -0.949
Cc1ccccc1N1CCN(C2CCCN(C(=O)CCC(C)C)C2)CC1 (stereo not given) | -5.95
